Results published in ChEMBL document CHEMBL1138265, “In vivo anti-Chagas vinylthio-, vinylsulfinyl-, and vinylsulfonylbenzofuroxan derivatives” (J Med Chem, 2007).
Active and inactive are the calls of the source. The rule behind the calls is not given here.

Columns and labels:
[1] = Selectivity index, ratio of IC50 for human THP1 cells to IC50 for Trypanosoma cruzi CL Brener; type: functional, THP-1
[2] = tested on: Trypanosoma cruzi; experiment: Antitrypanosomal activity against Trypanosoma cruzi CL Brener; type: functional, organism-based
In short: (§1)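 Epimastigotes from 5-day stationary culture inoculated at 1 × 10^6 cells/mL into medium with compound added from DMSO stock (final DMSO ≤0.4%; control 0.4% DMSO, no compound). Growth followed by A600; % inhibition from day 0 and day 5 absorbance versus control. IC50 = concentration reducing the day-5 absorbance ratio to 50%. Single-dose screen at 25 µM. Means of three experiments.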

[3] = tested on: Trypanosoma cruzi; experiment: Antitrypanosomal activity against Trypanosoma cruzi Tulahuen 2 infected Swiss mouse model of Chagas disease at 60 mg/kg, po after 35 days post infection
[4] = biological target: Trypanothione reductase (Trypanosoma cruzi) (UniProt P28593); experiment: Inhibition of Trypanosoma cruzi trypanothione reductase assessed as volume activity per min at 100 uM in presence of NADPH after 4 hrs
In short: (§2)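 Time-dependent inactivation: 170 mU recombinant TR incubated at 25 °C in 40 mM HEPES, 1 mM EDTA, pH 7.5 with 100 µM inhibitor, with or without 160 µM NADPH, for 0-24 h. Aliquots diluted 200-fold and residual activity measured in the standard NADPH/TS2 assay at 340 nm. Controls: TR plus NADPH with DMSO, and TR plus inhibitor.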

[5] = tested on: Trypanosoma cruzi; experiment: Effect on oxygen uptake in Trypanosoma cruzi Tulahuen 2 assessed as increase in oxygen consumption at 200 uM; type: functional, organism-based
In short: (§3)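 Tulahuen 2 epimastigotes grown 5 days, washed, resuspended in phosphate-saline buffer pH 7.4 with 5.5 mM glucose at 0.2 mg protein/mL (40 × 10^6 parasites/mL). O2 consumption measured by Clark electrode at 28 °C, compound 200 µM final in DMSO; control with 0.1% DMSO. Cyanide-insensitive respiration measured after 20 mM KCN.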

[6] = biological target: Trypanothione reductase (Trypanosoma cruzi) (UniProt P28593); experiment: Inhibition of Trypanosoma cruzi trypanothione reductase assessed as volume activity per min at 100 uM in presence of NADPH after 1 hr; in short: as §2
[7] = tested on: Trypanosoma cruzi; experiment: Effect on oxygen uptake in Trypanosoma cruzi Tulahuen 2 at 200 uM; type: functional, organism-based; in short: as §3
[8] = Selectivity index, ratio of IC50 for human THP1 cells to IC50 for Trypanosoma cruzi Y; type: functional, THP-1
[9] = Selectivity index, ratio of IC50 for human THP1 cells to IC50 for Trypanosoma cruzi Tulahuen 2; type: functional, THP-1
[10] = tested on: Trypanosoma cruzi; experiment: Antitrypanosomal activity against Trypanosoma cruzi Tulahuen 2; type: functional, organism-based; in short: as §1
[11] = tested on: THP-1; experiment: Cytotoxicity against human THP1 cells after 48 hrs; type: cell-based; details: THP-1, 48 h
In short: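 THP-1 human macrophages in RPMI 1640 with 20% heat-inactivated FCS, left to attach 48 h at 37 °C, 5% CO2. Exposed to compounds at 25-1000 µM for 48 h, washed, then MTT 0.4 mg/mL for 3 h. Formazan dissolved in DMSO and read at OD595; % cytotoxicity corrected for compound-in-medium blanks. Triplicates per concentration, six growth controls; mean of two experiments.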

[12] = biological target: Trypanothione reductase (Trypanosoma cruzi) (UniProt P28593); experiment: Inhibition of Trypanosoma cruzi trypanothione reductase assessed as volume activity per min at 100 uM in presence of NADPH; in short: as §2
[13] = biological target: T1, Cruzipain (Trypanosoma cruzi, UniProt P25779); experiment: Binding affinity to Trypanosoma cruzi Tulahuen 2 cruzipain
[14] = tested on: Trypanosoma cruzi; experiment: Antitrypanosomal activity against Trypanosoma cruzi Y; type: functional, organism-based; in short: as §1
[15] = biological target: Cruzipain (Trypanosoma cruzi) (UniProt P25779); experiment: Inhibition of Trypanosoma cruzi Tulahuen 2 cruzipain at 100 uM
In short: (§4)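 Cruzipain purified from Tulahuen 2 epimastigotes by ConA-Sepharose affinity chromatography. Assayed in 50 mM Tris-acetate pH 8.0 with 0.3 mM Bz-Pro-Phe-Arg-pNA and 10 mM β-mercaptoethanol, A410 followed at 30 °C. Inhibitors added in DMSO, controls with matching DMSO, E-64 as reference. Tested at 10-100 µM; means of at least two measurements.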

[16] = biological target: T1, Cruzipain; experiment: Inhibition of Trypanosoma cruzi Tulahuen 2 cruzipain; in short: as §4
[17] = tested on: Mus musculus; experiment: Toxicity in Trypanosoma cruzi Tulahuen 2 infected Swiss mouse model of Chagas disease at 60 mg/kg, po; details: in vivo
[18] = biological target: Trypanothione reductase (Trypanosoma cruzi) (UniProt P28593); experiment: Inhibition of Trypanosoma cruzi trypanothione reductase assessed as volume activity per minute at 100 uM
[19] = biological target: Cruzipain (Trypanosoma cruzi) (UniProt P25779); experiment: Inhibition of Trypanosoma cruzi Tulahuen 2 cruzipain at 50 uM; in short: as §4
[20] = biological target: Cruzipain (Trypanosoma cruzi) (UniProt P25779); experiment: Inhibition of Trypanosoma cruzi Tulahuen 2 cruzipain at 10 uM; in short: as §4
[21] = tested on: Trypanosoma cruzi; experiment: Antitrypanosomal activity against Trypanosoma cruzi Tulahuen 2 infected Swiss mouse model of Chagas disease at 60 mg/kg, po after 41 days post infection
[22] = biological target: Cruzipain (Trypanosoma cruzi) (UniProt P25779); experiment: Inhibition of Trypanosoma cruzi Tulahuen 2 cruzipain at 20 uM; in short: as §4
[23] = biological target: Trypanothione reductase (Trypanosoma cruzi) (UniProt P28593); experiment: Inhibition of Trypanosoma cruzi trypanothione reductase assessed as volume activity per min at 100 uM after 1 hr; in short: as §2
[24] = biological target: Trypanothione reductase (Trypanosoma cruzi) (UniProt P28593); experiment: Inhibition of Trypanosoma cruzi trypanothione reductase assessed as volume activity per min at 100 uM after 4 hrs; in short: as §2
[25] = biological target: Cruzipain (Trypanosoma cruzi) (UniProt P25779); experiment: Inhibition of Trypanosoma cruzi Tulahuen 2 cruzipain at 25 uM; in short: as §4
[26] = biological target: Trypanothione reductase (Trypanosoma cruzi) (UniProt P28593); experiment: Inhibition of Trypanosoma cruzi trypanothione reductase at 100 uM

Cruzipain (Trypanosoma cruzi), sequence (P25779 123-467 limits assumed): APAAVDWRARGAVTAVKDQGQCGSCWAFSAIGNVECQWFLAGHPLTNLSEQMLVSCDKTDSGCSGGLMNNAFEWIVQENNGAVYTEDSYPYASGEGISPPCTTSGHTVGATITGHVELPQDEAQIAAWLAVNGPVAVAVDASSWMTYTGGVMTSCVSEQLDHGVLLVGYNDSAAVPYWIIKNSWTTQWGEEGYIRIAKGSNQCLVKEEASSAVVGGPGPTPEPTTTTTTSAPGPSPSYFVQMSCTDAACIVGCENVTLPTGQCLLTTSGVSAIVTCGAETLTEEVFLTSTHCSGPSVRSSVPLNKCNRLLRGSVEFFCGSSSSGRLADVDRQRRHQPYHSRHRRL
T1 sequence (P25779 whole entry): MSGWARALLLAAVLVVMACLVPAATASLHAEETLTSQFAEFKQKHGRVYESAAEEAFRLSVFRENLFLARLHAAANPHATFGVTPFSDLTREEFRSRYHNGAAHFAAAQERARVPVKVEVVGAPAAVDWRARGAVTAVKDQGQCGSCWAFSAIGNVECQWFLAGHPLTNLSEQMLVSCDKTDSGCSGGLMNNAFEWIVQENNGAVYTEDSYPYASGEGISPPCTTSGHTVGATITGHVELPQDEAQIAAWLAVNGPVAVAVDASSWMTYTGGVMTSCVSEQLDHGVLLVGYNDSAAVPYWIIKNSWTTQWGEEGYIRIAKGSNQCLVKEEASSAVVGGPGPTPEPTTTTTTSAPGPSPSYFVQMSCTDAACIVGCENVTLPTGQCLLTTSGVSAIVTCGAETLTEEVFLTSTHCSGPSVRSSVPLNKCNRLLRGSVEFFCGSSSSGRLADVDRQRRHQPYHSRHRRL
Trypanothione reductase (Trypanosoma cruzi), sequence (P28593 whole entry, looked up): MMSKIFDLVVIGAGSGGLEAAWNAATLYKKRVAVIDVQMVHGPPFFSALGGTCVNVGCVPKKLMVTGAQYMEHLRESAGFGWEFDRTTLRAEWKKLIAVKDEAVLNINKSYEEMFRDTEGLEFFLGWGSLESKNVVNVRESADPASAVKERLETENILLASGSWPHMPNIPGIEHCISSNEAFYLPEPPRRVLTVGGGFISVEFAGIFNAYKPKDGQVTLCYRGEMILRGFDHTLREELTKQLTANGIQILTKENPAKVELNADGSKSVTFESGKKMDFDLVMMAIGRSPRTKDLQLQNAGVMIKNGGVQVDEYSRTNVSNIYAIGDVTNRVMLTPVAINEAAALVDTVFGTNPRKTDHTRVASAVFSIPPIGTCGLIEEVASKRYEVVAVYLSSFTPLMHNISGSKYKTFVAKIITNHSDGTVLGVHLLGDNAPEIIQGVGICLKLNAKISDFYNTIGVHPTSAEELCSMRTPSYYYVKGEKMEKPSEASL

SMILES | IC50 [2] | IC50 [10] | IC50 [14] | inhibition [15] | inhibition [19] | inhibition [20] | inhibition [22] | Ratio IC50 [1] | Activity [3] | Ratio IC50 [8] | Ratio IC50 [9] | IC50 [11] | Activity [17] | Activity [21] | further results
[O-][n+]1onc2cc(/C=C\Sc3ccccc3)ccc21 | 3.5 µM | 3.8 µM | 10 µM |  |  |  |  |  | Active |  |  |  | Non-toxic | Active | 
[O-][n+]1onc2cc(/C=C/c3ccccc3)ccc21 | 7.5 µM | 10.8 µM | 6.2 µM | 22% | 43% | 12% | 0% | 14.7 |  | 17.7 | 10.2 | 110 µM |  |  | 
[O-][n+]1onc2cc(/C=C/Sc3ccccc3)ccc21 | 4.7 µM | 2.6 µM | 7.6 µM |  | 25% | 0% |  |  | Active |  |  |  | Non-toxic | Active | inhibition [25]: 15%
[O-][n+]1onc2cc(/C=C\c3ccccc3)ccc21 | 15.7 µM | 7 µM | 9 µM | 44% | 20% | 19% | 11% | 4 |  | 7 | 8.9 | 62.6 µM |  |  | 
CC1CS(=O)(=O)CCN1/N=C/c1ccc([N+](=O)[O-])o1 (configuration not stated) [NIFURTIMOX] | 8.5 µM | 7.7 µM | 6.5 µM |  |  |  |  |  |  |  |  |  |  |  | 
[O-][n+]1onc2cc(/C=C/[S+]([O-])c3ccccc3)ccc21 (configuration not stated) | 15.1 µM | 2.6 µM | 8.8 µM | 12% | 24% | 2% | 0% | 8.2 | Active | 14.1 | 47.7 | 124 µM | Non-toxic | Active | deltaA [4]: 0.105; deltaA [6]: 0.105; deltaA [24]: 0.091; inhibition [26]: 13%; deltaA [12]: 0.103; deltaA [18]: 0.104; deltaA [23]: 0.086
CC(=O)N1CCN(c2ccc(OCC3COC(Cn4ccnc4)(c4ccc(Cl)cc4Cl)O3)cc2)CC1 (configuration not stated) [KETOCONAZOLE] | 5 µM | 10 µM | 9.8 µM |  |  |  |  | 8.8 |  | 4.5 | 4.4 | 44 µM |  |  | 

More lines, main results first:

IC50 [2] | IC50 [10] | IC50 [14] | inhibition [15] | inhibition [19] | inhibition [20] | inhibition [22] | SMILES | Ratio IC50 [1] | Activity [3] | Ratio IC50 [8] | Ratio IC50 [9] | IC50 [11] | Activity [17] | Activity [21] | further results
6.1 µM | 1.1 µM | 2.1 µM | 19% | 24% | 2% | 3% | O=S(=O)(/C=C\c1ccc2c(c1)no[n+]2[O-])c1ccccc1 | 17.9 | Active | 51.9 | 99.1 | 109 µM | Non-toxic | Active | deltaA [4]: 0.088; Activity [5]: inactive; deltaA [6]: 0.084; Activity [7]: inactive; deltaA [12]: 0.097; Kd [13]: 1100 µM; IC50 [16]: > 50 µM; deltaA [18]: 0.104; deltaA [23]: 0.102
42 µM | 17.1 µM | 44.7 µM |  |  |  |  | CN(C/C=C/C#CC(C)(C)C)Cc1cccc2ccccc12 [TERBINAFINE] | 7.8 |  | 7.4 | 19.3 | 329 µM |  |  | 
 | > 25 µM |  |  |  |  |  | O=S(=O)(CCO)Cc1ccc2c(c1)no[n+]2[O-] |  |  |  | <12 | 300 µM |  |  | 
7.6 µM | 1.6 µM | 5 µM | 0% | 35% | 0% | 0% | O=S(=O)(/C=C/c1ccc2c(c1)no[n+]2[O-])c1ccccc1 | 53.8 | Active | 81.8 | 255.6 | 409 µM | Non-toxic | Active | deltaA [4]: 0.098; Activity [5]: inactive; deltaA [6]: 0.099; deltaA [24]: 0.106; Activity [7]: inactive; deltaA [12]: 0.101; Kd [13]: 500 µM; IC50 [16]: > 50 µM; deltaA [18]: 0.102; deltaA [23]: 0.11
 |  |  |  |  | 100% |  | CC(C)C[C@H](NC(=O)[C@H]1O[C@@H]1C(=O)O)C(=O)NCCCCN=C(N)N |  |  |  |  |  |  |  | 
4.5 µM | 7.4 µM | 3.8 µM |  |  |  |  | O=C(Cn1ccnc1[N+](=O)[O-])NCc1ccccc1 [BENZNIDAZOLE] |  |  |  |  |  | Non-toxic |  | 
9.1 µM | 14.6 µM | 12.3 µM |  |  |  |  | C=CS(=O)(=O)Cc1ccc2c(c1)no[n+]2[O-] | 30.1 |  | 22.3 | 18.8 | 274 µM |  |  | 
